ChEMBL document CHEMBL5058577, “EUbOPEN Chemogenomics Library 2 (Multiplex)” (2022)

Test system: HEK-293T
Experiment: Multiplex assay against HEK293T
Format: toxicity, cell-based
Settings: human
Outline: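 Live cells were stained at seeding with Hoechst33342, BioTracker Green Microtubule Cytoskeleton Dye, MitoTracker Red and Annexin V Alexa Fluor 680, then imaged on a CQ1 microscope at 37°C and 5% CO2 after compound addition. CellPathfinder machine-learning gating split cells into Hoechst high-intensity objects or normal cells. Normal cells were split into healthy, pyknosed or fragmented nuclei, and pyknosed cells into mitotic or apoptotic. Tubulin, mitochondrial-mass and membrane-permeability phenotypes are per cents of healthy-nucleus cells.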

[1] = 12 h, 1 µM, compound concentration 1 uM, replicate 1
[2] = 12 h, 1 µM, compound concentration 1 uM, replicate 2
[3] = 12 h, 10 µM, compound concentration 10 uM, replicate 1
[4] = 12 h, 10 µM, compound concentration 10 uM, replicate 2
[5] = 24 h, 1 µM, compound concentration 1 uM, replicate 1
[6] = 24 h, 1 µM, compound concentration 1 uM, replicate 2
[7] = 24 h, 10 µM, compound concentration 10 uM, replicate 1
[8] = 24 h, 10 µM, compound concentration 10 uM, replicate 2
[9] = 48 h, 1 µM, compound concentration 1 uM, replicate 1
[10] = 48 h, 1 µM, compound concentration 1 uM, replicate 2
[11] = 48 h, 10 µM, compound concentration 10 uM, replicate 1
[12] = 48 h, 10 µM, compound concentration 10 uM, replicate 2

## CC(=O)Nc1cccc2c1c(Sc1ccc(Cl)cc1)c(C)n2CC(=O)O [AZD1981]
[1]
  Population Apoptotic (%): 37%
  Population Fragmented Nuclei (%): 6%
  Population Healthy Nuclei (%): 81%
  Population Hoechst High Intensity Objects (%): 6%
  Population Membrane Permeable-Phenotype (%): 0%
  Population Mitochondria Different-Phenotype (%): 46%
  Population Mitotic Cells (%): 62%
  Population Normal (%): 93%
  Population Pyknosed Nuclei (%): 11%
  Population Tubulin-Different-Phenotype (%): 28%
  Total Cell Count: 405
[2]
  Population Apoptotic (%): 60%
  Population Fragmented Nuclei (%): 5%
  Population Healthy Nuclei (%): 80%
  Population Hoechst High Intensity Objects (%): 8%
  Population Mitochondria Different-Phenotype (%): 57%
  Population Mitotic Cells (%): 40%
  Population Normal (%): 91%
  Population Pyknosed Nuclei (%): 13%
  Population Tubulin-Different-Phenotype (%): 18%
  Total Cell Count: 314
[3]
  Population Apoptotic (%): 38%
  Population Fragmented Nuclei (%): 8%
  Population Healthy Nuclei (%): 78%
  Population Hoechst High Intensity Objects (%): 7%
  Population Membrane Permeable-Phenotype (%): 0%
  Population Mitochondria Different-Phenotype (%): 44%
  Population Mitotic Cells (%): 61%
  Population Normal (%): 92%
  Population Pyknosed Nuclei (%): 12%
  Population Tubulin-Different-Phenotype (%): 29%
  Total Cell Count: 403
[4]
  Population Apoptotic (%): 60%
  Population Fragmented Nuclei (%): 6%
  Population Healthy Nuclei (%): 77%
  Population Hoechst High Intensity Objects (%): 15%
  Population Mitochondria Different-Phenotype (%): 60%
  Population Mitotic Cells (%): 39%
  Population Normal (%): 84%
  Population Pyknosed Nuclei (%): 15%
  Population Tubulin-Different-Phenotype (%): 26%
  Total Cell Count: 318
[5]
  Population Apoptotic (%): 20%
  Population Fragmented Nuclei (%): 9%
  Population Healthy Nuclei (%): 80%
  Population Hoechst High Intensity Objects (%): 2%
  Population Membrane Permeable-Phenotype (%): 0%
  Population Mitochondria Different-Phenotype (%): 33%
  Population Mitotic Cells (%): 79%
  Population Normal (%): 97%
  Population Pyknosed Nuclei (%): 9%
  Population Tubulin-Different-Phenotype (%): 23%
  Total Cell Count: 568
[6]
  Population Apoptotic (%): 54%
  Population Fragmented Nuclei (%): 7%
  Population Hoechst High Intensity Objects (%): 9%
  Population Mitochondria Different-Phenotype (%): 42%
  Population Mitotic Cells (%): 45%
  Population Normal (%): 90%
  Population Pyknosed Nuclei (%): 11%
  Population Tubulin-Different-Phenotype (%): 16%
  Total Cell Count: 398
[7]
  Population Apoptotic (%): 40%
  Population Fragmented Nuclei (%): 7%
  Population Healthy Nuclei (%): 79%
  Population Hoechst High Intensity Objects (%): 4%
  Population Membrane Permeable-Phenotype (%): 0%
  Population Mitochondria Different-Phenotype (%): 28%
  Population Mitotic Cells (%): 59%
  Population Normal (%): 95%
  Population Pyknosed Nuclei (%): 13%
  Population Tubulin-Different-Phenotype (%): 25%
  Total Cell Count: 526
[8]
  Population Apoptotic (%): 59%
  Population Fragmented Nuclei (%): 8%
  Population Healthy Nuclei (%): 81%
  Population Hoechst High Intensity Objects (%): 12%
  Population Mitochondria Different-Phenotype (%): 45%
  Population Mitotic Cells (%): 40%
  Population Normal (%): 87%
  Population Pyknosed Nuclei (%): 9%
  Population Tubulin-Different-Phenotype (%): 19%
  Total Cell Count: 387
[9]
  Population Apoptotic (%): 21%
  Population Fragmented Nuclei (%): 15%
  Population Healthy Nuclei (%): 78%
  Population Hoechst High Intensity Objects (%): 1%
  Population Membrane Permeable-Phenotype (%): 1%
  Population Mitochondria Different-Phenotype (%): 18%
  Population Mitotic Cells (%): 78%
  Population Normal (%): 98%
  Population Pyknosed Nuclei (%): 6%
  Population Tubulin-Different-Phenotype (%): 10%
  Total Cell Count: 908
[10]
  Population Apoptotic (%): 38%
  Population Fragmented Nuclei (%): 13%
  Population Healthy Nuclei (%): 79%
  Population Hoechst High Intensity Objects (%): 3%
  Population Mitochondria Different-Phenotype (%): 20%
  Population Mitotic Cells (%): 61%
  Population Normal (%): 96%
  Population Tubulin-Different-Phenotype (%): 12%
  Total Cell Count: 570
[11]
  Population Apoptotic (%): 37%
  Population Fragmented Nuclei (%): 14%
  Population Healthy Nuclei (%): 78%
  Population Hoechst High Intensity Objects (%): 2%
  Population Membrane Permeable-Phenotype (%): 0%
  Population Mitochondria Different-Phenotype (%): 18%
  Population Mitotic Cells (%): 62%
  Population Normal (%): 97%
  Population Pyknosed Nuclei (%): 7%
  Population Tubulin-Different-Phenotype (%): 11%
  Total Cell Count: 751
[12]
  Population Apoptotic (%): 33%
  Population Fragmented Nuclei (%): 16%
  Population Hoechst High Intensity Objects (%): 4%
  Population Mitochondria Different-Phenotype (%): 26%
  Population Mitotic Cells (%): 66%
  Population Normal (%): 95%
  Population Pyknosed Nuclei (%): 5%
  Total Cell Count: 556
